Screening results as filed in PubChem BioAssay.
OXTR agonist – human OXTR agonism | P30559 | CHO-OTR cells, Fluo-8 calcium fluorescence; normalized: DMSO 0%, oxytocin 100% | activation, % at 3 µM | hit rate 0.32% among 320,000 | AID 2435;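 active = activation above the mean of all tested compounds plus 3 SD, cutoff set per screening run, cut at about 20% in these data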;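 also: peak over basal fluorescence ratio from a 100 s FLIPR kinetic read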
Target sequence (P30559 whole entry, looked up): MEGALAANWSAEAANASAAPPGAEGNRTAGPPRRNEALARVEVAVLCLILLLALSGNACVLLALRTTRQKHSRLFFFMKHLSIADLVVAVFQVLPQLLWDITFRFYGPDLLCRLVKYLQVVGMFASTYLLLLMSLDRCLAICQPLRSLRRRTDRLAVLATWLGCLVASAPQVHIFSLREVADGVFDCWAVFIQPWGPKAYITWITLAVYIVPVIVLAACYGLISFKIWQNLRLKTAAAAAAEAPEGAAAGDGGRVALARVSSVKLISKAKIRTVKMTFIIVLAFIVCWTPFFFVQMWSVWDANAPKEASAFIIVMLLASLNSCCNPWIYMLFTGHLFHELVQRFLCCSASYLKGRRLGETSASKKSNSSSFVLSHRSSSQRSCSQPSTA
TAAR1 antagonist – antagonists of human TAAR1; Q96RJ0; AID 624466; hit rate 1.5% among 360,000; inhibition, % at 3 µM; CHO RD-HGA16 TAAR1, Fluo-8 calcium fluorescence, antagonist;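 active = inhibition above a per-plate cutoff, the mean inhibition of test compounds on that plate plus 3 SD, cut at about 49% in these data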
Target sequence (Q96RJ0 whole entry, looked up): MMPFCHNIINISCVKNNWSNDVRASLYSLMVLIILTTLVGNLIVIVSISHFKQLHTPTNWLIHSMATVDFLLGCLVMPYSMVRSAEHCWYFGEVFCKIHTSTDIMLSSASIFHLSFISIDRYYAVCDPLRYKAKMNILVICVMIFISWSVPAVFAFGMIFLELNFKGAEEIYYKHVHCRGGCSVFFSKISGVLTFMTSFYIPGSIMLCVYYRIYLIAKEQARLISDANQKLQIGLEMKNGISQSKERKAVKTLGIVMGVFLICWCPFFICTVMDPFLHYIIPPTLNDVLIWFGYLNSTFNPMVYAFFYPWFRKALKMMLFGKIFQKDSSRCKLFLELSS
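Test system: CHO RD-HGA16 cells bearing hTAAR1 | Reagent: β-PEA, EC80 | Compound dosing: 3 µM, single point | Schedule: Dye loading 75 min at 37 °C, then 30 min room temperature | Signal: Calcium fluorescence with Fluo-8 | Evaluation: Percent inhibition of PEA-evoked calcium signal, max/basal emission ratio | Control set: DMSO-only wells and EC80 β-PEA-stimulated wells | Repeats: Singlicate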
TAAR1 ag – agonists of human TAAR1; Q96RJ0; CHO RD-HGA16 TAAR1, Fluo-8 calcium fluorescence; vehicle wells 0%, saturating PEA agonist 100%; activation, % at 3 µM; hit rate 0.99% among 360,000; AID 624467;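 active = activation above the mean activation of all test compounds in the run plus 3 SD, cut at about 38% in these data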
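Test system: RD-HGA16 (CHO) cells co-expressing Gα16 and hTAAR1; dosing: one-point dosing at 3 µM (nominal); timing: 17-24 h seeding, 75 min 37 °C dye, 30 min RT; signal: kinetic Fluo-8 calcium fluorescence; read-out basis: % activation relative to PEA EC100 response; controls: DMSO and PEA EC100; replicates: n 1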
V1aR counter – activates human V1a receptor in oxytocin agonist counter-screen. activation, % at 3 µM. hit rate 0.25% among 320,000. CHO-V1R cells, Fluo-8 calcium fluorescence, agonist mode; 0% DMSO, 100% 3 nM vasopressin;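 active = activation above the mean activation of all tested compounds plus 3 SD, per screening run, cut at about 20% in these data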;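 also: signal is peak over basal fluorescence ratio across a 100 second FLIPR read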
OXTR potentiator – potentiates the human oxytocin receptor response | hit rate 0.061% among 320,000 | activation, % at 3 µM | P30559 | CHO-OTR cells, Fluo-8 calcium fluorescence, potentiator mode; 0% = oxytocin EC15, 100% = EC100;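 active = activation above that plate's cutoff, the mean activation of tested compounds plus 3 SD, cut at about 6.6% in these data, passing the limit was not always enough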
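Assay system: CHO-OTR cells, human receptor / Also added: oxytocin at about EC15, sub-maximal agonist stimulus / Dosing: single dose, 3.0 µM nominal final compound concentration / Incubation: 6 min pre-incubation, 100 s read / Technique: Fluo-8 calcium dye fluorescence / Read-out: % activation vs EC15 and EC100 oxytocin / Benchmarks: EC15 oxytocin low, 75 nM oxytocin high / Replicates: singlicate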
TAAR1 nonsel count – counter-screen for TAAR1 antagonists: nonselective antagonists. AID 651780. counterscreen cell line, calcium fluorescence, antagonist mode. hit rate 77% among 2,400. inhibition, % at 3 µM. shares compounds with TAAR1 antagonist; in the data active = inhibition above about 22%;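 also: CHO-Ga16 host cells stimulated with ATP at an EC80 level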
TAAR1 antag conf – confirmation of human TAAR1 antagonists; shares compounds with TAAR1 antagonist; TAAR1-expressing cells, fluorescence antagonist read-out; inhibition, % at 3 µM; hit rate 40% among 2,400; in the data active = inhibition above about 49%;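 also: CHO-Ga16 host cells challenged with agonist PEA near its EC80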
Ga16 ag counter – counter-screen for TAAR1 antagonists: nonselective Ga16 agonists. hit rate 18% among 2,400. Ga16-expressing cells, calcium fluorescence, agonist counterscreen. shares compounds with TAAR1 antagonist. activation, % at 3 µM; in the data active = activation above about 12%
TAAR1 ag counter – TAAR1 agonism, antagonist counter-screen; hTAAR1 cell line, fluorescence activation, agonist mode; activation, % at 3 µM; shares compounds with TAAR1 antagonist; hit rate 2% among 2,400; in the data active = activation above about 37%;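 also: CHO cells stably expressing TAAR1 with calcium dye readout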
Large screens that a line does not name were inactive (follow-up assays come after a bar, where shown). An excerpt weighted towards active compounds, which were near 2.3% of everything screened.

Cc1c(NC(=O)c2cc(-c3ccccc3)nc3ccccc23)c(=O)n(-c2ccccc2)n1C	TAAR1 antagonist 59 | TAAR1 nonsel count 28 | TAAR1 antag conf 50 | Ga16 ag counter inactive | TAAR1 ag counter inactive
CCOc1ccccc1NC(=O)c1nnn(CC(=O)Nc2cc(C)cc(C)c2)c1N	none
Cc1sc2ncnc(SCC(=O)NCC3CCCO3)c2c1C (centres undefined)	none
CCC(CC)Nc1ccc(C(CC(N)=O)NC(=O)c2ccccc2)cc1[N+](=O)[O-] (centres undefined)	none
Cc1nn(C)cc1C(C(=O)NC1CCCCC1)N(C(=O)Cc1cccs1)c1ccc(Cl)cc1 (centres undefined)	TAAR1 antagonist 61.1 | TAAR1 nonsel count 29.7 | TAAR1 antag conf 53.5 | Ga16 ag counter 13.3 | TAAR1 ag counter inactive
O=C(Nc1cccc(S(=O)(=O)NC2=NCCC2)c1)c1cc(=O)[nH]c2ccccc12	none
CC(=O)c1cccc(NC(=O)c2cc(-c3ccco3)nc3ccccc23)c1	TAAR1 antagonist 62.8 | TAAR1 nonsel count 30.7 | TAAR1 antag conf 49.7 | Ga16 ag counter inactive | TAAR1 ag counter inactive
Fc1ccc2nc(C3CCN(Cc4nc(CC5CC5)no4)CC3)[nH]c2c1	none
C/C=C/c1cc(CN2CCN(c3ccc(OC)cc3)CC2)c(O)c(OC)c1	none
S=C(NC1CCCCC1)N(CCc1nc2ccccc2[nH]1)C1CCCC1	TAAR1 antagonist 54 | TAAR1 nonsel count 28 | TAAR1 antag conf inactive | Ga16 ag counter inactive | TAAR1 ag counter inactive
CCN(C(=O)c1cnc(N2CCN(c3ncccn3)CC2)c2ccccc12)c1cccc(Cl)c1	TAAR1 antagonist 49.9 | TAAR1 nonsel count 26.6 | TAAR1 antag conf inactive | Ga16 ag counter inactive | TAAR1 ag counter inactive
c1ccc(CCNc2cc(-c3ccc4ccccc4c3)nc3ccnn23)nc1	none (no result: OXTR agonist, V1aR counter, OXTR potentiator)
Cc1ccccc1Cn1cc(NC(=O)c2cc(-c3cccs3)on2)cn1	TAAR1 antagonist 62 | TAAR1 nonsel count 33 | TAAR1 antag conf 62 | Ga16 ag counter 22 | TAAR1 ag counter inactive
COc1cc(CN2CC(=O)N(c3ccccc3Cl)C2=S)cc(OC)c1OC	TAAR1 antagonist 75 | TAAR1 nonsel count 49 | TAAR1 antag conf 66 | Ga16 ag counter 14 | TAAR1 ag counter inactive
CN1C(=O)[C@@]2(O[C@H]3c4ccccc4C=CN3C3=C2C(=O)CCC3)c2ccccc21	none (no result: OXTR agonist, V1aR counter, OXTR potentiator)
NC1=NC2(CS1)CSC(N)=N2	none (no result: OXTR agonist, V1aR counter, OXTR potentiator)
COc1ccc(Cl)cc1Cn1c(C)c(C(=O)NCc2cccc(C(F)(F)F)c2)sc1=O	none (no result: OXTR agonist, V1aR counter, OXTR potentiator)
Oc1c(C(c2cccs2)N2CCN(c3ccccc3)CC2)ccc2cccnc12 (centres undefined)	none (no result: TAAR1 antagonist, TAAR1 ag)
O=C(CCCCCn1c(=S)[nH]c2ccc(N3CCOCC3)cc2c1=O)NCc1ccccc1Cl	none
COc1cc(-c2nc3ccccn3c2N)ccc1O	none
CC1(c2nnc(-c3cccc(Cl)c3)o2)CC(c2c(Cl)cccc2Cl)=NO1 (centres undefined)	TAAR1 antagonist 64 | TAAR1 nonsel count 22 | TAAR1 antag conf inactive | Ga16 ag counter inactive | TAAR1 ag counter inactive
CCOC(=O)N1CCN(C(=O)/C(=C/c2ccc(N(C)C)cc2)NC(=O)c2ccccc2)CC1	none
O=c1c2ccc([N+](=O)[O-])cc2ncn1CCOc1cccc(Br)c1	TAAR1 antagonist 71 | TAAR1 nonsel count 30 | TAAR1 antag conf 56 | Ga16 ag counter inactive | TAAR1 ag counter inactive
CC(=O)N1CCc2cc(S(=O)(=O)Nc3cccc(C(F)(F)F)c3)ccc21	none
Cc1onc(-c2ccccc2Cl)c1C(=O)Nc1cccc(-c2nc3ncccn3c2C)c1	TAAR1 antagonist 107 | TAAR1 nonsel count inactive | TAAR1 antag conf inactive | Ga16 ag counter inactive | TAAR1 ag counter inactive
Cc1ccccc1Cn1nc(C)c(NC(=O)c2noc3c2CC(C(C)(C)C)CC3)c1C (centres undefined)	none
COc1cccc(/C=C2/Sc3ccc(C(=O)NC4CC4)cc3NC2=O)c1	none (no result: OXTR agonist, V1aR counter, OXTR potentiator)
C=CCC[C@H](Cc1ccc(F)cc1)C(=O)OC[C@@H](C)NC(=O)[C@@H](CC=C)CC(=O)N[C@@H](CO)Cc1ccccc1	none (no result: TAAR1 antagonist, TAAR1 ag)
CSc1nc2nccc(-c3ccc(Oc4ccccc4)cc3)n2n1	TAAR1 antagonist 56.4 | TAAR1 nonsel count inactive | TAAR1 antag conf inactive | Ga16 ag counter inactive | TAAR1 ag counter inactive
Cc1ccc(C)c(NC(=O)C(Sc2nc3ccccc3c(=O)n2CC(C)C)c2ccccc2)c1 (centres undefined)	TAAR1 antagonist 56 | TAAR1 nonsel count 28 | TAAR1 antag conf 50 | Ga16 ag counter inactive | TAAR1 ag counter inactive
COc1cccc(N2C(=O)C3ON(c4ccccc4)C(c4cccs4)C3C2=O)c1 (centres undefined)	TAAR1 antagonist 54 | TAAR1 nonsel count 24 | TAAR1 antag conf inactive | Ga16 ag counter inactive | TAAR1 ag counter inactive
CC1C(=O)N(Cc2cn(CCC3OCCCO3)nn2)CCS(=O)(=O)N1Cc1ccc(-c2ccc(Cl)cc2)cc1 (centres undefined)	TAAR1 antagonist 87 (no result: OXTR agonist, V1aR counter, OXTR potentiator) | TAAR1 nonsel count 45 | TAAR1 antag conf 59 | Ga16 ag counter 16 | TAAR1 ag counter inactive
CC(C)=CCC/C(C)=C/CN1C(=O)N(c2ccc(F)cc2)[C@H]2C[C@@H](c3ccccc3)[C@@H](C)[C@@H](C(=O)N3CCOCC3)C[C@H]21	TAAR1 antagonist 65 (no result: OXTR agonist, V1aR counter, OXTR potentiator) | TAAR1 nonsel count 35 | TAAR1 antag conf 59 | Ga16 ag counter inactive | TAAR1 ag counter inactive
O=C(COC(=O)C1CCC1)Nc1ccc(Cl)cn1	none
O=C(Nc1ccc(NC(=S)NC(=O)c2ccccc2F)cc1)c1cccs1	TAAR1 antagonist 51.7 | TAAR1 nonsel count inactive | TAAR1 antag conf inactive | Ga16 ag counter inactive | TAAR1 ag counter inactive
COc1ccc(CCNC(=O)NCCc2c[nH]c3ccccc23)cc1OC	none
C=CCOc1ccc(/C=C/C(=O)OCc2csc(CC(=O)Nc3ccccc3C)n2)cc1	TAAR1 antagonist 66 | TAAR1 nonsel count 38 | TAAR1 antag conf 52 | Ga16 ag counter inactive | TAAR1 ag counter inactive
Cc1[nH]c2ccccc2c1C(C[N+](=O)[O-])c1ccco1 (centres undefined)	none
CCc1ccc2nc(N(CCCN(C)C)C(=O)c3ccc(S(=O)(=O)N4CCc5ccccc5C4)cc3)sc2c1	none
Cn1nnnc1SCc1ccc(C(=O)Nc2nccs2)cc1	none
